The values that follow come from ChEMBL document CHEMBL1136701, “Design, synthesis and biological activity of beta-carboline-based type-5 phosphodiesterase inhibitors” (Bioorg Med Chem Lett, 2003).

The target in assay [1] is Dual 3',5'-cyclic-AMP and -GMP phosphodiesterase 11A (Homo sapiens, UniProt Q9HCR9). Description: Inhibitory activity against phosphodiesterase 11 (PDE11) obtained from recombinant Sf9 expression. The essentials: (§1)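 Scintillation proximity assay: fixed enzyme amount with varying inhibitor concentrations; substrate cGMP (3:1 unlabelled to [³H]-labelled) at about 1/3 Km, so that IC50 ≈ Ki. Buffer 20 mM Tris–HCl pH 7.4, 5 mM MgCl2, BSA. Reactions started with enzyme, run 30–60 min at 30 °C, stopped with yttrium silicate SPA beads. Counts converted to % of uninhibited control; IC50 from curve fit.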

Assay [2] deals with T1, cGMP-specific 3',5'-cyclic phosphodiesterase (Homo sapiens, UniProt O76074). Description: Inhibitory activity against phosphodiesterase 5 (PDE5) obtained from human corpus cavernosum tissue. The essentials: as §1
Assay [3] in a line: Relative inhibitoin of PDE11 and PDE5.
For assay [4], the target named is Phosphodiesterase 6. Put plainly: Inhibitory activity against phosphodiesterase 6 (PDE6) obtained from canine or bovine retina. It is filed as protein assay. The essentials:
as §1

The nature of assay [5]: Relative inhibition of PDE11 and PDE5.
The target of assay [6] is T1, cGMP-specific 3',5'-cyclic phosphodiesterase. Put plainly: Selectivity ratio of the compound against PDE6 to that of PED5.

pIC50: −log10 of the molar value.

Sequence of Dual 3',5'-cyclic-AMP and -GMP phosphodiesterase 11A (Q9HCR9 whole entry): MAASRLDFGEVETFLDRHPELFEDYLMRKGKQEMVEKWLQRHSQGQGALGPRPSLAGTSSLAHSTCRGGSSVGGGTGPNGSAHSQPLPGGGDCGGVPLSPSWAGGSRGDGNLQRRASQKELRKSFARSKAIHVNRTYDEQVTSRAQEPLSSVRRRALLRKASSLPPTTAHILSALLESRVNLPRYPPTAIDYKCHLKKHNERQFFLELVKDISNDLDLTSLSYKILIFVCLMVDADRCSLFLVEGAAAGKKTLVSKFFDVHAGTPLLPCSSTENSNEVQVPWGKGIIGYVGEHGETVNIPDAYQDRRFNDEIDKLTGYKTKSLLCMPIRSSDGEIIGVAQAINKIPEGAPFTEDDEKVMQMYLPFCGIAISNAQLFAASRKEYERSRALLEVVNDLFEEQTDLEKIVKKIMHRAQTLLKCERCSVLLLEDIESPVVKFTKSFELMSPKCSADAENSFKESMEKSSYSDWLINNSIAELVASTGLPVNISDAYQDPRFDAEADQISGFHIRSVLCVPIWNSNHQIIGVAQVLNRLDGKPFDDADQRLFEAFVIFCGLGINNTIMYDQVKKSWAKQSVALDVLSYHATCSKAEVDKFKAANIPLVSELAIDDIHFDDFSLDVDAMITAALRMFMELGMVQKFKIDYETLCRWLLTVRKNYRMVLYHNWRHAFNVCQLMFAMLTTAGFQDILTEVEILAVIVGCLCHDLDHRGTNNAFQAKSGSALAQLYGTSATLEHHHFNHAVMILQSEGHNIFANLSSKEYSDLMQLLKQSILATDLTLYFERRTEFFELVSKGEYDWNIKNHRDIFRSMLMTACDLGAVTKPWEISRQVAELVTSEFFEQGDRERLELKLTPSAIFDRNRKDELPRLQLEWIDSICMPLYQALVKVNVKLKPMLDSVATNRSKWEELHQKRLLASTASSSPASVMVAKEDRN

On to `COc1ccc([C@@H]2c3[nH]c4ccccc4c3C[C@@H]3C(=O)N([C@@H]4CCN(Cc5ccccc5)C4)CC(=O)N23)cc1C`, for which the pIC50 (as a rule, the negative decadic logarithm of the IC50, by convention in mol/L) in assay [1] is 7.15; in assay [2], 6.88. For the same compound, in assay [3], the Selectivity ratio came to 0.5.
As to `O=C1[C@H]2Cc3c([nH]c4ccccc34)[C@@H](c3ccc4c(c3)OCO4)N2C(=O)CN1[C@@H]1CCN(Cc2ccccc2)C1`, the pIC50 in assay [1] is 8.26. In addition, the IC50 – broadly, the concentration that gives 50% inhibition – in assay [4] was 249 nM.
Take `NC(=O)CCN1CC[C@@H](N2CC(=O)N3[C@H](c4ccc5c(c4)OCO5)c4[nH]c5ccccc5c4C[C@@H]3C2=O)C1`: the negative logarithm of the IC50 (pIC50) was 7.32 in assay [1] and 8.08 in assay [2]. The compound further showed a 50% inhibitory concentration (IC50) in assay [4] of 1601 nM. Also, the Selectivity ratio was 5.7 in assay [5] and 189 in assay [6].
`O=C1[C@H]2Cc3c([nH]c4ccccc34)[C@@H](c3ccc4c(c3)OCO4)N2C(=O)CN1[C@H]1CCN(Cc2ccccc2)C1`: the pIC50 in assay [1] was 7.07.
In the case of `O=C1[C@H]2Cc3c([nH]c4ccccc34)[C@@H](c3ccc4c(c3)OCO4)N2C(=O)CN1[C@@H]1CCN(CCc2cnccn2)C1`, the values for the pIC50 in assay [1] and in assay [2] were 8.38 and 8.70, respectively. Moreover, the half-maximal inhibitory concentration (IC50) in assay [4] is on record as 358 nM. In addition, the Selectivity ratio in assay [5] came to 2.1; in assay [6], 181.
With `CN(C)CC(=O)CN1CC[C@@H](N2CC(=O)N3[C@H](c4ccc5c(c4)OCO5)c4[nH]c5ccccc5c4C[C@@H]3C2=O)C1`, the negative-log IC50 (pIC50) in assay [1] is 7.32; in assay [2], 7.70. Further, the Selectivity ratio in assay [5] amounted to 2.4.
Consider `O=C1[C@H]2Cc3c([nH]c4ccccc34)[C@@H](c3ccc4c(c3)OCO4)N2C(=O)CN1[C@@H]1CCN(CCC2CC2)C1`, for which the pIC50 in assay [1] is 7.37; in assay [2], 7.80. Also, in assay [4], the half-inhibitory concentration (IC50) came out at 2660 nM. In addition, the Selectivity ratio amounted to 2.7 in assay [5] and 169 in assay [6].
Consider `COc1cccc([C@@H]2c3[nH]c4ccccc4c3C[C@@H]3C(=O)N([C@@H]4CCN(Cc5ccccc5)C4)CC(=O)N23)c1` (stereo in doubt; form 2) [listing 1 of 2 here], for which the pIC50 in assay [1] was 7.93; in assay [2], 7.81.
`CN(C)C(=O)CCN1CC[C@@H](N2CC(=O)N3[C@H](c4ccc5c(c4)OCO5)c4[nH]c5ccccc5c4C[C@@H]3C2=O)C1`: the pIC50 in assay [1] is 8.33; in assay [2], 8.60. Besides, the IC50 in assay [4] is 807 nM. Further, the Selectivity ratio came out at 1.9 in assay [5] and 316 in assay [6].
For `O=C1[C@H]2Cc3c([nH]c4ccccc34)[C@@H](c3ccc4c(c3)OCO4)N2C(=O)CN1CCN1CCOCC1`, the 50% inhibitory concentration (IC50) in assay [4] is 2966 nM. For the same compound, in assay [2], the pIC50 was 7.25.
For the compound `CCCCCN1CC[C@@H](N2CC(=O)N3[C@H](c4ccc5c(c4)OCO5)c4[nH]c5ccccc5c4C[C@@H]3C2=O)C1`, the results for the negative-log IC50 (pIC50) in assay [1] and in assay [2] were 7.51 and 7.88, respectively. The compound further had an IC50 in assay [4] of 1770 nM. Further, the Selectivity ratio in assay [5] was determined as 2.3; in assay [6], 134.
Regarding `Cn1ccnc1CCN1CC[C@@H](N2CC(=O)N3[C@H](c4ccc5c(c4)OCO5)c4[nH]c5ccccc5c4C[C@@H]3C2=O)C1` (stereo in doubt; form 2) [listing 1 of 2 here], the figures for the pIC50 in assay [1] and in assay [2] were 8.85 and 9.15, respectively. In assay [4], this compound displayed an IC50 of 125 nM.
Turning to `Cn1ccnc1CCN1CC[C@@H](N2CC(=O)N3[C@H](c4ccc5c(c4)OCO5)c4[nH]c5ccccc5c4C[C@@H]3C2=O)C1` (stereo in doubt; form 2) [listing 2 of 2 here], the values for the Selectivity ratio in assay [5] and in assay [6] were 2 and 173, respectively.
Regarding `COc1cccc([C@@H]2c3[nH]c4ccccc4c3C[C@@H]3C(=O)N([C@@H]4CCN(Cc5ccccc5)C4)CC(=O)N23)c1` (stereo in doubt; form 1) [listing 1 of 2 here], the results for the negative logarithm of the IC50 (pIC50) in assay [1] and in assay [2] were 7.36 and 7.54, respectively.
Take `COCCCN1CC[C@@H](N2CC(=O)N3[C@H](c4ccc5c(c4)OCO5)c4[nH]c5ccccc5c4C[C@@H]3C2=O)C1`: the pIC50 is 7.66 in assay [1] and 8.15 in assay [2]. In addition, in assay [4], the half-maximal inhibitory concentration (IC50) came out at 1340 nM. Besides, the results for the Selectivity ratio in assay [5] and in assay [6] were 3 and 188, respectively.
As for `O=C1[C@H]2Cc3c([nH]c4ccccc34)[C@@H](c3ccc4c(c3)OCO4)N2C(=O)CN1C1CN(Cc2ccccc2)C1`, the pIC50 in assay [1] is 6.02; in assay [2], 6.79.
Take `COc1cccc([C@@H]2c3[nH]c4ccccc4c3C[C@@H]3C(=O)N([C@@H]4CCN(Cc5ccccc5)C4)CC(=O)N23)c1` (stereo in doubt; form 2) [listing 2 of 2 here]: the Selectivity ratio in assay [3] was determined as 0.8.
As to `COc1ccc([C@@H]2c3[nH]c4ccccc4c3C[C@@H]3C(=O)N([C@@H]4CCN(Cc5ccccc5)C4)CC(=O)N23)cc1OC`, the negative-log IC50 (pIC50) in assay [1] was 6.00; in assay [2], < 6.00.
Consider `O=C1[C@H]2Cc3c([nH]c4ccccc34)[C@@H](c3ccc4c(c3)OCO4)N2C(=O)CN1[C@@H]1CCN(CCc2ncc[nH]2)C1`, for which the pIC50 in assay [1] was 8.46; in assay [2], 8.92. The compound also had an IC50 in assay [4] of 357 nM. Also, the Selectivity ratio in assay [5] is 2.9; in assay [6], 300.
Taken in the same sequence, the figures for `O=C(CCN1CC[C@@H](N2CC(=O)N3[C@H](c4ccc5c(c4)OCO5)c4[nH]c5ccccc5c4C[C@@H]3C2=O)C1)N1CCC1` were 8.33, 8.40, 846 nM, 1.2 and 211.
Take `Cn1ccnc1CCN1CC[C@@H](N2CC(=O)N3[C@H](c4ccc5c(c4)OCO5)c4[nH]c5ccccc5c4C[C@@H]3C2=O)C1` (stereo in doubt; form 1) [listing 1 of 2 here]: the Selectivity ratio in assay [5] came to 2.6; in assay [6] it was 640.
For the compound `C=CCCN1CC[C@@H](N2CC(=O)N3[C@H](c4ccc5c(c4)OCO5)c4[nH]c5ccccc5c4C[C@@H]3C2=O)C1`, the negative-log IC50 (pIC50) in assay [2] was 8.40. Also, the Selectivity ratio in assay [5] was determined as 3.
For `CCCN1CC[C@@H](N2CC(=O)N3[C@H](c4ccc5c(c4)OCO5)c4[nH]c5ccccc5c4C[C@@H]3C2=O)C1`, the pIC50 is < 5.00 in assay [4] and 7.24 in assay [2]. Further, in assay [6], the Selectivity ratio is > 175.
Regarding `Cn1ccnc1CCN1CC[C@@H](N2CC(=O)N3[C@H](c4ccc5c(c4)OCO5)c4[nH]c5ccccc5c4C[C@@H]3C2=O)C1` (stereo in doubt; form 1) [listing 2 of 2 here], the pIC50 in assay [1] is 8.66; in assay [2] it was 9.10. Also, in assay [4], the concentration for half-maximal inhibition (IC50) is 494 nM.
As for `O=C1[C@H]2Cc3c([nH]c4ccccc34)[C@@H](c3ccc4c(c3)OCO4)N2C(=O)CN1[C@@H]1CCN(CCc2cccnc2)C1`, the pIC50 in assay [1] was 8.62; in assay [2], 8.72. For the same compound, in assay [4], the IC50 was 271 nM. Moreover, the Selectivity ratio was found to be 1.3 in assay [5] and 144 in assay [6].
In the case of `O=C1[C@H]2Cc3c([nH]c4ccccc34)[C@@H](c3ccc4c(c3)OCO4)N2C(=O)CN1[C@@H]1CCN(CCc2ccccn2)C1`, the pIC50 in assay [1] was 8.70; in assay [2], 8.82. In assay [4], this compound showed an IC50 of 226 nM. The figures for the Selectivity ratio in assay [5] and in assay [6] were 1.4 and 153, respectively.
For the compound `O=C1[C@H]2Cc3c([nH]c4ccccc34)[C@@H](c3ccc(O)nc3)N2C(=O)CN1[C@@H]1CCN(Cc2ccccc2)C1`, the pIC50 was 7.41 in assay [1] and 6.90 in assay [2]. The Selectivity ratio in assay [3] is 0.3.
As to `COc1cccc([C@@H]2c3[nH]c4ccccc4c3C[C@@H]3C(=O)N([C@@H]4CCN(Cc5ccccc5)C4)CC(=O)N23)c1` (stereo in doubt; form 1) [listing 2 of 2 here], in assay [3], the Selectivity ratio is 1.5.
In the case of `CN(C)CCN1CC(=O)N2[C@H](c3ccc4c(c3)OCO4)c3[nH]c4ccccc4c3C[C@@H]2C1=O`, the pIC50 was 7.28 in assay [1] and 6.87 in assay [2]. This compound registered an IC50 in assay [4] of 8224 nM.
In assay [4], `O=C1[C@H]2Cc3c([nH]c4ccccc34)[C@@H](c3ccc4c(c3)OCO4)N2C(=O)CN1C1CCN(Cc2ccccc2)CC1` yielded an IC50 of 1619 nM. Moreover, the pIC50 in assay [2] is 7.59.
Turning to `COc1ccc([C@@H]2c3[nH]c4ccccc4c3C[C@@H]3C(=O)N([C@@H]4CCN(Cc5ccccc5)C4)CC(=O)N23)cc1`, the values for the negative logarithm of the IC50 (pIC50) in assay [1] and in assay [2] were 8.17 and 8.57, respectively. Also, in assay [3], the Selectivity ratio was determined as 2.5.
In the case of `CCNC(=O)CCN1CC[C@@H](N2CC(=O)N3[C@H](c4ccc5c(c4)OCO5)c4[nH]c5ccccc5c4C[C@@H]3C2=O)C1`, the negative-log IC50 (pIC50) was 8.37 in assay [1] and 8.44 in assay [2]. For the same compound, the IC50 in assay [4] was 620 nM. In addition, the Selectivity ratio in assay [5] stood at 1.2; in assay [6], 172.
As for `Cc1ccc([C@@H]2c3[nH]c4ccccc4c3C[C@@H]3C(=O)N([C@@H]4CCN(Cc5ccccc5)C4)CC(=O)N23)cc1`, the results for the negative logarithm of the IC50 (pIC50) in assay [1] and in assay [2] were 8.19 and 7.89, respectively. For the same compound, the Selectivity ratio in assay [3] turned out to be 0.5.
